Results from ChEMBL document CHEMBL3769367, “Orexin Receptor Antagonists: New Therapeutic Agents for the Treatment of Insomnia” (J Med Chem, 2016).

Legend:
[1] = (§1) Apparent half life of the compound in human; format: ADME, organism-based; conditions: in vivo, read-out: t1/2(app) (converted)
Plasma [2] = assay: Drug metabolism in human plasma assessed as (S)-2-(2-((1-(5-(4-fluorophenyl)-2-methylthiazole-4-carbonyl)piperidin-2-yl)methylcarbamoyl)-6-hydroxyphenyl)acetic acid formation at 30 mg, po by LSC analysis; format: ADME, organism-based; conditions: in vivo
How it was run: (§2)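 Eight healthy subjects received a single 30 mg oral dose of radiolabeled compound. Plasma extracts were profiled for metabolites, each expressed as a percentage of the radioactive dose.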

Plasma [3] = assay: Drug metabolism in human plasma assessed as 2-(((S)-1-(5-(4-fluorophenyl)-2-methylthiazole-4-carbonyl)piperidin-2-yl)methyl)-3,5-dihydroxy-3,4-dihydroisoquinolin-1(2H)-one formation at 30 mg, po by LSC analysis; format: ADME, organism-based; conditions: in vivo; how it was run: as §2
Homo sapiens [4] = assay: Effect on sleep parameter in insomnia patient assessed as sleep efficiency at 60 mg, po administered two consecutive nights 90 mins prior to sleep by polysomnography; format: functional
Homo sapiens [5] = assay: Effect on sleep parameter in insomnia patient assessed as sleep efficiency at 30 mg, po administered two consecutive nights 90 mins prior to sleep by polysomnography; format: functional
Homo sapiens [6] = assay: Effect on sleep parameter in insomnia patient assessed as wake after sleep onset time at 10 mg, po administered two consecutive nights 90 mins prior to sleep by polysomnography; format: functional
Homo sapiens [7] = assay: Effect on sleep parameter in insomnia patient assessed as latency to persistent sleep time at 30 mg, po administered two consecutive nights 90 mins prior to sleep by polysomnography; format: functional
Homo sapiens [8] = assay: Effect on sleep parameter in insomnia patient assessed as latency to persistent sleep time at 60 mg, po administered two consecutive nights 90 mins prior to sleep by polysomnography; format: functional
Homo sapiens [9] = assay: Effect on sleep parameter in insomnia patient assessed as total sleep time at 10 mg, po administered two consecutive nights 90 mins prior to sleep by polysomnography; format: functional
Homo sapiens [10] = assay: Effect on sleep parameter in insomnia patient assessed as total sleep time at 30 mg, po administered two consecutive nights 90 mins prior to sleep by polysomnography; format: functional
Homo sapiens [11] = assay: Effect on sleep parameter in insomnia patient assessed as wake after sleep onset time at 30 mg, po administered two consecutive nights 90 mins prior to sleep by polysomnography; format: functional
Homo sapiens [12] = assay: Effect on sleep parameter in insomnia patient assessed as total sleep time at 60 mg, po administered two consecutive nights 90 mins prior to sleep by polysomnography; format: functional
Homo sapiens [13] = assay: Effect on sleep parameter in insomnia patient assessed as latency to persistent sleep time at 10 mg, po administered two consecutive nights 90 mins prior to sleep by polysomnography; format: functional
Homo sapiens [14] = assay: Effect on sleep parameter in insomnia patient assessed as wake after sleep onset time at 60 mg, po administered two consecutive nights 90 mins prior to sleep by polysomnography; format: functional
Homo sapiens [15] = assay: Effect on sleep parameter in insomnia patient assessed as sleep efficiency at 10 mg, po administered two consecutive nights 90 mins prior to sleep by polysomnography; format: functional
[16] = Half life in human plasma; format: ADME, organism-based
Homo sapiens [17] = species: Homo sapiens; assay: as §1; format: ADME, organism-based; conditions: in vivo

Work on `Cc1nc(C(=O)N2CCCC[C@H]2CNC(=O)c2cccc3occc23)c(-c2ccc(F)cc2)s1` (stereo in doubt; form 1) [SB-649868] yielded a half-life [1] of 300 min, a Drug metabolism (Plasma [2]) of 11 %ID and a Drug metabolism (Plasma [3]) of 2 %ID. For the same molecule, the Activity (Homo sapiens [4]) was 14.6%, the Activity (Homo sapiens [5]) was 10.4% and the Time (Homo sapiens [6]) was 3.2 min. The Time (Homo sapiens [7]) was -33 min, the Time (Homo sapiens [8]) was -43.7 min and the Time (Homo sapiens [9]) was 22.4 min. The Time (Homo sapiens [10]) was 49.7 min, the Time (Homo sapiens [11]) was -18.4 min and the Time (Homo sapiens [12]) was 69.8 min. For the same molecule, the Time (Homo sapiens [13]) was -26.1 min, the Time (Homo sapiens [14]) was -29 min and the Activity (Homo sapiens [15]) was 4.7%. The half-life [16] was 240 min.

With `Cc1nc(C(=O)N2CCCC[C@H]2CNC(=O)c2cccc3occc23)c(-c2ccc(F)cc2)s1` (stereo in doubt; form 2) [SB-649868] the “t1/2(app)” value (Homo sapiens [17]) was 39 h.
